Measurements pooled from the literature.
Each line is one published result; the experiments were not run side by side.
CNR1: Cannabinoid receptor 1 (CNR1, Homo sapiens, UniProt P21554)
Oprm1: Mu-type opioid receptor (Oprm1, Mus musculus, UniProt P42866)
Fatty acid-binding protein, intestinal T55A: Fatty acid-binding protein, intestinal (Homo sapiens, UniProt P12104, T55A)

| Compound | target | effect on | mode | technique | setting | endpoint | value |
| --- | --- | --- | --- | --- | --- | --- | --- |
| CCCCC/C=C\[C@H](C)/C=C\C/C=C\Cc1ccccc1CCCC(=O)N[C@H](C)CO | CNR1 | cAMP | agonist |  |  | EC50 | 1610 nM |
| Cc1c(CC(=O)N[C@@H](CN2CCc3ccccc3C2)C(C)C)cccc1[N+](=O)[O-] | Oprm1 | ligand displacement |  | radioligand |  | Ki | 150 nM |
| O=C(O)Cn1c(=O)n(Cc2ccc(Br)cc2F)c(=O)c2ccc(Cl)cc21 | Fatty acid-binding protein, intestinal T55A | ligand displacement |  | fluorescence |  | Kd | 2680 nM |
| CCCCC/C=C\C/C=C\C/C=C\Cc1ccccc1CCCC(=O)N[C@H](C)CO | CNR1 | β-arrestin recruitment | agonist |  |  | EC50 | 607 nM |
| CC(C)(C#N)CCCn1nc(C(=O)NC(C)(C)c2cccc(C(N)=O)c2)c2ccccc21 | CNR1 | ligand displacement |  | radioligand | cell membranes | Ki | 250 nM |
| O=c1cc(CSc2ccc(N=Cc3ccc(F)cc3)cc2)occ1O | PPO3 (Agaricus bisporus, UniProt C7FF04) | enzyme activity | inhibitor | absorbance |  | IC50 | 53500 nM |
| CC[C@H](C)[C@@H](C(=O)N1CCC[C@H]1c1nccs1)N(C)C(=O)[C@H](CC(C)C)N(C)C(=O)[C@H](Cc1ccc(OC)cc1)N(C)C(=O)/C=C(\C)OC | CNR1 | β-arrestin recruitment | antagonist |  |  | IC50 | 11600 nM |
| CC(C)(NC(=O)c1nn(Cc2ccc(C#N)cc2)c2ccccc12)c1cccc(C(N)=O)c1 | CNR1 | ligand displacement |  | radioligand | cell membranes | Ki | 98 nM |
| CC(C)[C@H](CN1CCc2ccccc2C1)NC(=O)Cc1c[nH]c2ccccc12 | Oprm1 | ligand displacement |  | radioligand |  | Ki | 420 nM |
| COc1cc2c(cc1OC)CN(CCc1ccc(NC(=O)c3cccc4c(=O)c5cccc(OC)c5[nH]c34)cc1)CC2 | Histamine H4 receptor (HRH4, Homo sapiens, UniProt Q9H3N8) | cell-free assay |  |  |  | Ki | > 10000 nM |
| COc1cc2c3c(c1OC)-c1c(OC)ccc(Br)c1CC3N(C)CC2 (stereo not shown) | 5-hydroxytryptamine receptor 2A (HTR2A, Homo sapiens, UniProt P28223) | cell-free assay |  | radioligand |  | Ki | 373 nM |
| CC(C)(NC(=O)c1nn(CCCCC#N)c2ccccc12)c1cccc(C(N)=O)c1 | CNR1 | ligand displacement |  | radioligand | cell membranes | Ki | 460 nM |
| CC(C)[C@H](CN1CCc2ccccc2C1)NC(=O)c1cccc(-c2cccc(O)c2)c1 | Oprm1 | ligand displacement |  | radioligand |  | Ki | 3100 nM |
| CC(C)(NC(=O)c1nn(CC2CCCC2)c2ccccc12)c1cccc(C(N)=O)c1 | CNR1 | ligand displacement |  | radioligand | cell membranes | Ki | 130 nM |
| CCOC(=O)c1ccc(OC(=O)CCCCCN=C(N)N)cc1 | Vitamin K-dependent protein C (PROC, Homo sapiens, UniProt P04070) | enzyme activity | inhibitor |  |  | IC50 | 157 nM |
| Cc1oc(-c2ccccc2)nc1CCOc1cccc2c1ccn2CCC(=O)O | Fatty acid-binding protein, intestinal T55A | ligand displacement |  | fluorescence |  | Kd | 31900 nM |
